In publication PMC4545378 (Cancer chemotherapy and pharmacology, 2015):
Where “and” joins values, the source holds several entries; their conditions need not be identical. Identical values can stand only once. Entries after “also recorded” stand apart in the source; their conditions may differ. Like-named read-outs stand apart in the source and are kept apart here.

Tests used:
lysed RBCs = test: BEN in lysed blood; type: in vitro ADME, human
Method in brief: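 10% RBCs in plasma lysed by three freeze-thaw cycles and incubated at 37 °C alongside unlysed cells. Test compound added at 10 μg/mL final; sampled at 5, 60, 120 and 180 min. In a cofactor arm, NADH or NADPH (500 μM final) was added to lysed RBCs and sampling ran from 5 to 120 min. Parent quantified by LC-MS/MS.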

[1] = cited from earlier work
ALDH3A1 = target: T1, ALDH3A1 (Homo sapiens, UniProt P30838); test: Metabolism using purified ALDH isoforms: ALDH3A1; type: biochemical; settings: purified ALDH3A1, BEN 1000 ng/mL
T1 sequence (P30838 1-453): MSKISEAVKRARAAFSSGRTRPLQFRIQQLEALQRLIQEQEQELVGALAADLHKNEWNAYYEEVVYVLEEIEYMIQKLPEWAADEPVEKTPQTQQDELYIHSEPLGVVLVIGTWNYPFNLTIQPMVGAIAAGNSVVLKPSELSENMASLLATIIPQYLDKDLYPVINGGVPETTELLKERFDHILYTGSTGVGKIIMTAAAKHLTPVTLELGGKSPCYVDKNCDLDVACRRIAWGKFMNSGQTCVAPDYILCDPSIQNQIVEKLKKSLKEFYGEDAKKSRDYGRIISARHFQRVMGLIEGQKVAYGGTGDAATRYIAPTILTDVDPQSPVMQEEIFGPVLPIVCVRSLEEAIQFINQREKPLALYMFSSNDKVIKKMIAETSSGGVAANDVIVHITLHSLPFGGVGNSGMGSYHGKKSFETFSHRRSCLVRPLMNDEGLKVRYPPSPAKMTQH

BEN blood partitioning = type: in vitro ADME, human; settings: 50% RBCs in plasma, on ice
Method in brief: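 Blood (50% RBCs in plasma) held on ice with 1 mM disulfiram for 10 min, then dosed with test compound at 1000 ng/mL final. Blood sampled at 5–30 min and spun at 12,000 × g for 2 min; plasma acidified with H2SO4 and analysed by LC-MS/MS. Run in parallel in 100% plasma, in triplicate. Ratio taken as plasma-only concentration divided by plasma concentration from the 50%-RBC incubation.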

[2] = preliminary experiments; cited from earlier work
[3] = tested on: renal carcinoma cells (RCC); settings: cited from earlier work
ALDH2 = target: T2, ALDH2 (Homo sapiens, UniProt P05091); test: Metabolism using purified ALDH isoforms: ALDH2; type: biochemical; settings: purified ALDH2, BEN 1000 ng/mL
T2 sequence (P05091 18-517): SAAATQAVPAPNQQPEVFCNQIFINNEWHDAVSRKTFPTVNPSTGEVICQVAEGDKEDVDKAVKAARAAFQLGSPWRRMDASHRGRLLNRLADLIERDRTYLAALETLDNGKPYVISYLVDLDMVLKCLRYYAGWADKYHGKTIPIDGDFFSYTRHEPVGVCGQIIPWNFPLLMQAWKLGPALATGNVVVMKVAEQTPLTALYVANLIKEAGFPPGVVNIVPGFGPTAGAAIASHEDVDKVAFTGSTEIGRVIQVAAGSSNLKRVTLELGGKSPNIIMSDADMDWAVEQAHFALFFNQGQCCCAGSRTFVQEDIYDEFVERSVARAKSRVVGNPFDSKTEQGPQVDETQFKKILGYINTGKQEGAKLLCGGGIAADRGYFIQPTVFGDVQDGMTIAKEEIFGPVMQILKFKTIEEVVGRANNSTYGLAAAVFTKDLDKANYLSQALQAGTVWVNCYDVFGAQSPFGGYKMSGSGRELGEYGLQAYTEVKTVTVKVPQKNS

RXF-393 = settings: mice, RXF-393 implanted subcutaneously or orthotopically under the renal capsule; cited from earlier work
RBCs [4] = test: Apparent Vmax and Km determination in 10% RBCs in plasma; type: in vitro ADME, human
RBCs [5] = type: in vitro ADME, human; settings: 10% RBCs, all incubations (with and without CO or N2), BEN 3 μg/mL
RBCs [6] = test: BEN metabolism in 10% RBCs with ALDH and AO inhibitor; type: in vitro ADME, human; settings: for inhibition of BEN metabolism (conversion of BEN to BA) in RBC: 10% RBCs in plasma, inhibitor 150 μM
CYP3A = settings: preliminary experiments; cited from earlier work
purified human ALDH1A1 = target: T3, purified human ALDH1A1 (Homo sapiens, UniProt P00352); test: Metabolism using purified ALDH isoforms: ALDH1A1; type: biochemical
T3 sequence (P00352 1-501): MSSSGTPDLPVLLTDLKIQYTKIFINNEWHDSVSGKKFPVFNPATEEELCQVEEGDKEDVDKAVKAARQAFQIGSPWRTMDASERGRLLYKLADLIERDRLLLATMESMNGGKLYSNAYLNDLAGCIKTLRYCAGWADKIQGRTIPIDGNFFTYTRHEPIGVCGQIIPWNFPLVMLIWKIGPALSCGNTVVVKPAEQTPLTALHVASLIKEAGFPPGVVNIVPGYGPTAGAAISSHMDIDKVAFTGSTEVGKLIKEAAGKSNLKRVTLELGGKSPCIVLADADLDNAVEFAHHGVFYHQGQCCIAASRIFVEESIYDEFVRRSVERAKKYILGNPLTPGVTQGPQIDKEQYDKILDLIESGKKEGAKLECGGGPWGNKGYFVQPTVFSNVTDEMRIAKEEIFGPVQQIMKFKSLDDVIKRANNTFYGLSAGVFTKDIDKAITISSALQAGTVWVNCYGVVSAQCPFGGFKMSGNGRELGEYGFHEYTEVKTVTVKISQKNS
Method in brief: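 Purified human ALDH1A1 (5 μg/mL) in […] pH 7.4 with 200 mM KCl and 4 mM DTT, plus test compound at 1000 ng/mL. Pre-incubated 10 min at 37 °C, then started with NAD or […] (1 mM) as the isozyme requires. Sampled at 0–60 min into H2SO4, acetonitrile-extracted, and parent and […] measured by LC-MS/MS. Inhibition arms used anti-ALDH1A1 antibody or disulfiram. Three independent experiments; rate normalised per μg enzyme.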

ALDH5A1 = target: T4, ALDH5A1 (Homo sapiens, UniProt P51649); test: Metabolism using purified ALDH isoforms: ALDH5A1; type: biochemical; settings: purified ALDH5A1, BEN 1000 ng/mL
T4 sequence (P51649 48-535): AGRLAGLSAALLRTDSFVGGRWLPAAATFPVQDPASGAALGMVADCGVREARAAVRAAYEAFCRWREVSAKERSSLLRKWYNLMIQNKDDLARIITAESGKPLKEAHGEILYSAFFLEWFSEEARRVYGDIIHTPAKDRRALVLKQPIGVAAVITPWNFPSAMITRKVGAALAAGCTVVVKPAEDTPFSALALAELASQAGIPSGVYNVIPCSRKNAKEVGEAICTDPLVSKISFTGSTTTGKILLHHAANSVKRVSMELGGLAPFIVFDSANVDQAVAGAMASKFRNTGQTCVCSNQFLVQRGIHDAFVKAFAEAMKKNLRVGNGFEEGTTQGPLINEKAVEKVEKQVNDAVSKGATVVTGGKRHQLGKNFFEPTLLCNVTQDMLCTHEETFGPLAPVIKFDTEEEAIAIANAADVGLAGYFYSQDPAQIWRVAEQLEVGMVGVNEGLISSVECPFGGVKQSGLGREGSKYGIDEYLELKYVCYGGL

RBCs [7] = test: Effect of RBC concentration on BEN metabolism; type: in vitro ADME, human; settings: BEN 10 μg/mL, 37 °C
Method in brief: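 RBCs taken from the bottom of the packed layer, avoiding the buffy coat, and resuspended in plasma at 0, 0.1, 1 and 10%. Test compound spiked at 10 μg/mL and incubated at 37 °C in a shaking bath. Aliquots taken from 0 to 360 min and at 24 h; remaining parent measured by LC-MS/MS.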

[8] = but not plasma; cited from earlier work
[9] = mice, after 20 mg/kg BEN; cited from earlier work
[10] = humans, after 9 mg/m^2; cited from earlier work
[11] = Lot 4 +7 days (7 day old blood stored at 4 °C), 10% RBCs
[12] = mean over the lots of Table 1, 10% RBCs

Structure (SMILES): Cc1cc(N(CCOS(C)(=O)=O)CCOS(C)(=O)=O)ccc1C=O [BEN, 4-[bis[2-[(methylsulfonyl)-oxy]ethyl]amino]-2-methyl-benzaldehyde]
- metabolism of BEN by lysed RBCs (lysed RBCs; 10% RBCs lysed by freeze-thaw, no cofactor added): did not metabolize BEN
- metabolism of BEN by lysed RBCs (lysed RBCs; 10% lysed RBCs + NADH 500 μM): restored the ability of lysed RBCs to metabolize BEN
- metabolism of BEN by lysed RBCs (lysed RBCs; 10% lysed RBCs + NADPH 500 μM): partially restored the ability of lysed RBCs to metabolize BEN
- in vitro half-life in plasma [1]: 22 min
- ability of isoform to metabolize BEN (ALDH3A1): ALDH1A1 was the only isoform that showed the ability to metabolize BEN
- time by which the equilibrium between RBCs and plasma was complete (BEN blood partitioning): ≤ 5 min
- average plasma to whole blood partition ratio (BEN blood partitioning; disulfiram 1 mM, BEN 1000 ng/mL, triplicate): 1.25 ± 0.08
- metabolism in cytosolic fraction [2]: oxidized
- activity in the NCI 60 cell line screen [3]: specific activity against renal carcinoma cells (RCC)
- ability of isoform to metabolize BEN (ALDH2): ALDH1A1 was the only isoform that showed the ability to metabolize BEN
- antitumor activity (RXF-393): demonstrated antitumor activity
- starting concentrations that display linear metabolism (RBCs [4]; 10% RBCs): below 400 ng/mL
- Cl (RBCs [4]; Lot 1 human blood, 10% RBCs): 0.333 mL/min
- Km (RBCs [4]; Lot 1 human blood, 10% RBCs): 196.3 ng/mL
- Vmax (RBCs [4]; Lot 1 human blood, 10% RBCs): 65.44 ng/mL^−1•min^−1•[10% RBC]^−1
- Cl (RBCs [4]; Lot 2 human blood, 10% RBCs): 0.2736 mL/min
- Km (RBCs [4]; Lot 2 human blood, 10% RBCs): 319.5 ng/mL
- Vmax (RBCs [4]; Lot 2 human blood, 10% RBCs): 87.42 ng/mL^−1•min^−1•[10% RBC]^−1
- Cl (RBCs [4]; Lot 3 human blood, 10% RBCs): 0.282 mL/min
- Km (RBCs [4]; Lot 3 human blood, 10% RBCs): 256.2 ng/mL
- Vmax (RBCs [4]; Lot 3 human blood, 10% RBCs): 72.27 ng/mL^−1•min^−1•[10% RBC]^−1
- Cl (RBCs [4]; [11]): 0.1432 mL/min
- Km (RBCs [4]; [11]): 699.6 ng/mL
- Vmax (RBCs [4]; [11]): 100.2 ng/mL^−1•min^−1•[10% RBC]^−1
- Cl (RBCs [4]; Lot 4 human blood, 10% RBCs): 0.1859 mL/min
- Km (RBCs [4]; Lot 4 human blood, 10% RBCs): 609.8 ng/mL
- Vmax (RBCs [4]; Lot 4 human blood, 10% RBCs): 113.4 ng/mL^−1•min^−1•[10% RBC]^−1
- Cl (RBCs [4]; Lot 5 human blood, 10% RBCs): 0.1588 mL/min
- Km (RBCs [4]; Lot 5 human blood, 10% RBCs): 481.8 ng/mL
- Vmax (RBCs [4]; Lot 5 human blood, 10% RBCs): 76.5 ng/mL^−1•min^−1•[10% RBC]^−1
- Cl (RBCs [4]; Lot 6 human blood, 10% RBCs): 0.1836 mL/min
- Km (RBCs [4]; Lot 6 human blood, 10% RBCs): 371.2 ng/mL
- Vmax (RBCs [4]; Lot 6 human blood, 10% RBCs): 68.16 ng/mL^−1•min^−1•[10% RBC]^−1
- Average apparent Km (RBCs [4]; human RBC, abstract): 373 ng/mL
- Cl, Mean (RBCs [4]; [12]): 0.22 mL/min
- Vmax, Mean (RBCs [4]; [12]): 83.3 ng/mL^−1•min^−1•[10% RBC]^−1
- time after which the concentration of BEN was halved (RBCs [5]): approximately 60 min
- amount of BEN remaining (RBCs [6]; control sample without inhibitor, 10% RBCs, BEN 1 μg/mL): 0.5%
- metabolism in liver microsomal fraction (CYP3A): undergoes N-dealkylation
- ability of isoform to metabolize BEN (purified human ALDH1A1; purified ALDH1A1, BEN 1000 ng/mL): showed the ability to metabolize BEN
- rate of disappearance of BEN (purified human ALDH1A1; three independent experiments, 5 μg/mL purified enzyme, BEN 1000 ng/mL, 37 °C): 0.172 ng/min/μg of enzyme and 0.224 ng/min/μg of enzyme and 0.154 ng/min/μg of enzyme
- ability of isoform to metabolize BEN (ALDH5A1): ALDH1A1 was the only isoform that showed the ability to metabolize BEN
- BEN remaining (RBCs [7]; 10% RBCs, after 6 hours): 5%
- BEN remaining (RBCs [7]; 10% RBCs, after one hour): 54%
- BEN remaining (RBCs [7]; no RBCs, after 6 hours): 59%
- BEN remaining (RBCs [7]; no RBCs, after one hour): 99%
- conversion in whole blood [8]: rapidly converted to its carboxylic acid analogue (BA)
- exposures observed [9]: 16 ng/mL
- exposures observed [10]: 14.5 ng/mL

Structure (SMILES): CCN(CC)C(=S)SSC(=S)N(CC)CC [disulfiram]
- inhibition of BEN metabolism (conversion of BEN to BA) in RBC (RBCs [6]; BEN 1 μg/mL): inhibited; also recorded: almost complete inhibition
- inhibition of BEN metabolism by purified ALDH1A1 (purified human ALDH1A1; reaction mixture with 4 mM DTT, antibodies at 100x): did not inhibit

Structure (SMILES): CC1=CC(=O)c2ccccc2C1=O [menadione]
- inhibition of BEN metabolism compared with vehicle control (RBCs [6]; 3 mM menadione, 1.5% DMSO v:v, 10% RBCs): DMSO alone (1.5% DMSO v:v) caused the same extent of inhibition
- inhibition of BEN metabolism (conversion of BEN to BA) in RBC (RBCs [6]; BEN 1 μg/mL): not inhibited; also recorded: only a partial inhibitory effect
